# PubChem BioAssay AID1258 (University of Pittsburgh Molecular Library Screening Center, 2008)
# The whole screen tested about 1,100 compounds, of which about 150 (14%) were called active. Inconclusive results (about 1%) are left out.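 The calls were made as follows: active = inhibition above about 50% in both repeat tests (limit read from the data); inconclusive = one repeat under the set limit, the other over it; inactive = both repeats under the set limit.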 Only a sample is shown.
# Assay: Leishmania major promastigote growth inhibition, confirmation, 1 µM repeat of primary hits (AID 1258)
# Conditions: L. major promastigote growth, resazurin fluorescence, 48 h; at 1 µM; stronger effect = higher value
# Method in brief: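 Material: Leishmania major promastigote parasites / Medium: M199, 10% heat-inactivated FBS / Timing: 44 h compound exposure plus 4 h dye step, both 28 °C / Evaluation: parasite viability inhibition versus plate controls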
row,Compound,inhibition
1,N#C/C=C\Oc1ccc(Cl)cc1N,-12.9% (inactive)
2,Cc1cccc(-n2c(N)cc(=O)nc2SC(C)C(=O)NC2CCCCC2)c1 (stereo unspecified),29.9% (inactive)
3,Clc1ccc(C2=CSC3=Nc4cccc5cccc(c45)N23)cc1,-13.5% (inactive)
4,CCc1ccc(-c2nn(-c3ccccc3)cc2CSC(=N)N)cc1,46.8% (inactive)
5,c1ccc(C2CCC(N3CCC(N4CCCCC4)CC3)CC2)cc1 (stereo unspecified),59.2% (active)
6,O=C1N(Cc2ccc3c(c2)OCO3)c2ccccc2C1(O)c1c[nH]c2ccccc12 (stereo unspecified),0.0749% (inactive)
7,C=CCNc1nnc(SCC(=O)N2CCCCC2)c2ccccc12,-6.19% (inactive)
8,COC(=O)C1=C(C)N(c2ccc(C)cc2)/C(=C/c2ccc(O)cc2)C1=O,8.89% (inactive)
9,COc1ccc2c(c1)C=CC1(O2)N(CCO)c2ccccc2C1(C)C (stereo unspecified),-3.93% (inactive)
10,Nc1cccc(-c2cc(-c3ccccc3)nc(-c3cccc(N)c3)n2)c1,-6.75% (inactive)
11,Cc1nn(-c2ccccc2)c2sc(C(=O)N(Cc3ccco3)C(C)C(=O)NC(C)(C)C)cc12 (stereo unspecified),-6.73% (inactive)
12,CS(=O)(=O)Nc1cccc(C2=NN(S(=O)(=O)c3ccccc3)C(c3cccs3)C2)c1 (stereo unspecified),-8.88% (inactive)
13,Cc1ccc(CN(N=Nc2nonc2N)c2nonc2N)c(C)c1,-2.38% (inactive)
14,O=C(/C=C/Sc1ncn[nH]1)c1ccc(Cl)cc1,29.4% (inactive)
15,N#Cc1ccc(-c2nc3cc(C#N)c(C#N)cc3nc2-c2ccccc2)cc1C#N,-5.54% (inactive)
16,CNC(=S)N/N=C/c1cn(Cc2ccc(C)cc2)c2ccccc12,-4.3% (inactive)

row,Compound,inhibition
1,Cc1nc(N2CCOCC2)c2c(C)c(C(=O)Nc3ccc(C(F)(F)F)cc3)sc2n1,15.1% (inactive)
2,O=C(c1cccnc1)N(c1cc2sc(=O)oc2c2ccccc12)S(=O)(=O)c1ccccc1,95.1% (active)
3,CC1(C)CC(=O)c2c(n(S(=O)(=O)c3ccccc3)c3ccc(NS(=O)(=O)c4ccccc4)cc23)C1,-25.3% (inactive)
4,CCc1nc(C)cn1S(=O)(=O)c1cc(OC)c(C)cc1C,0.254% (inactive)
5,Cn1c(-c2sc3cc(C(F)(F)F)cnc3c2-c2ccccc2)n[nH]c1=S,-17.6% (inactive)
6,c1ccc(Cc2cc[n+](Cc3ccccc3)cc2)cc1,-17.2% (inactive)
7,Cc1ccc(Nc2nc(CSc3nnnn3-c3ccccc3)cc(=O)[nH]2)cc1,-2.73% (inactive)
8,O=C(Nc1ccc2ccccc2c1)Nc1ccc2snnc2c1,-30.1% (inactive)
9,CC(C)Cc1nn2c(=O)cc(O)nc2s1,-1.83% (inactive)
10,c1ccc(-c2cc(-c3nnc4sc(-c5ccccn5)nn34)[nH]n2)cc1,50.6% (active)
11,CCOC(=O)C1=C(CC)Nc2ccccc2N=C1NC(=O)c1cccc(S(=O)(=O)N2CCCC2)c1,-9.84% (inactive)
12,Cc1cc(/C=C(/C#N)C(=O)Nc2ccc(Cl)cc2)c(C)n1-c1cccnc1,-3.48% (inactive)
13,COc1ccc2[nH]c(C)c(CCN(Cc3cccs3)C(=S)Nc3ccccc3OC)c2c1,28.7% (inactive)
14,c1ccc2cc(OCCN3CCCC3)ccc2c1,12.5% (inactive)
15,CCOC(=O)/C(N=Nc1cc(C(=O)O)cc(C(=O)O)c1)=C(\O)CCl,-4.13% (inactive)
